In ChEMBL document CHEMBL1149866, “Cytotoxic diterpenoids from Euphorbia helioscopia” (J Nat Prod, 2008):

Assays:
[1] = tested on: MDA-MB-231; test: Cytotoxicity against human MDA-MB-231 cells by MTT method; type: functional, cell-based
In short: (§1)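 HeLa (human cervical carcinoma) and MDA-MB-231 (breast tumor) cells; MTT viability read-out run per a previously published protocol; IC50 determined; adriamycin as positive control.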

[2] = tested on: HeLa; test: Cytotoxicity against human HeLa cells by MTT method; type: functional, cell-based; in short: as §1

Compound	IC50 [1]	IC50 [2]
CC(=O)O[C@@H]1C[C@@H](OC(C)=O)C(C)(C)/C=C/[C@H](C)[C@H](OC(C)=O)[C@@]2(O)C[C@H](C)[C@H](OC(=O)c3ccccc3)[C@@H]2/C=C/1C [EUPHORNIN]	13.4 µM	3.1 µM
CC1=C2C=C3CC[C@@H]4C(C)(C)[C@H](O)CC[C@@]4(C)[C@@H]3C[C@H]2OC1=O [HELIOSCOPINOLIDE A]	2.1 µM	0.11 µM
CC(=O)O[C@@H]1[C@H]2O[C@@]3(C[C@H](C)[C@H](OC(=O)c4ccccc4)[C@@H]3/C=C(\C)[C@H](OC(C)=O)C[C@@H](OC(C)=O)C1(C)C)[C@@H](OC(C)=O)[C@H]2C	> 10 µM	> 10 µM
CC(=O)O[C@@H]1C[C@@H](O)C(C)(C)/C=C/[C@H](C)[C@H](OC(C)=O)[C@@]2(O)C[C@H](C)[C@H](OC(=O)c3ccccc3)[C@@H]2/C=C/1C [EUPHORNIN B]	> 10 µM	> 10 µM
CC(=O)O[C@@H]1[C@H](C)/C=C/C(C)(C)C(=O)C[C@@H](OC(=O)c2ccccc2)/C(C)=C/[C@H]2[C@@H](OC(=O)c3ccccc3)[C@H](C)C[C@]12OC(C)=O [EUPHOSCOPIN C]	> 10 µM	> 10 µM
CC(=O)O[C@@H]1C[C@@H](OC(C)=O)C(C)(C)[C@H](O)[C@H]2O[C@@]3(C[C@H](C)[C@H](OC(=O)c4ccccc4)[C@@H]3/C=C/1C)[C@@H](OC(C)=O)[C@H]2C	> 10 µM	> 10 µM
CC(=O)O[C@H]1[C@@H](C)/C=C/C(C)(C)[C@H](O)C[C@@H](O)/C(C)=C/[C@H]2[C@@H](OC(=O)c3ccccc3)[C@@H](C)C[C@@]21O	> 10 µM	> 10 µM
CC(=O)O[C@@H]1[C@H](C)/C=C/C(C)(C)C(=O)C[C@@H](OC(=O)c2ccccc2)/C(CO)=C/[C@H]2[C@@H](OC(=O)c3ccccc3)[C@H](C)C[C@]12OC(C)=O	> 10 µM	> 10 µM
CC(=O)O[C@@H]1C[C@@H](OC(C)=O)C(C)(C)/C=C/[C@H](C)[C@H](OC(C)=O)[C@@]2(O)C[C@H](C)[C@H](OC(=O)c3ccccc3)[C@@H]2/C=C/1CO	> 10 µM	> 10 µM
